Test [1] deals with Gamma-aminobutyric acid receptor subunit alpha-6/beta-2 (Rattus norvegicus, UniProt P30191+P63138). Nature of the test: Displacement of [3H]EBOB from rat GABA-A receptor alpha6beta2 expressed in HEK293 cell membranes after 90 mins by liquid scintillation counting analysis. The method, boiled down:
(§1)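 Crude membranes from HEK 293 cells transiently Ca-phosphate-transfected with rat subunit cDNAs, harvested at 48 h. Membranes (150-200 µg protein) incubated with 3 nM [3H]EBOB in 50 mM Tris/citrate pH 7.3 plus 0.2 M NaCl. Compound up to 10 µM, final DMSO 0.1%, no GABA, 90 min at 21 °C. Bound radioligand collected by GF/C filtration and counted by scintillation.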

Test [2] has as its target T1, Gamma-aminobutyric acid receptor subunit alpha-6/beta-3 (Rattus norvegicus) (UniProt P30191+P63079). Nature of the test: Modulation of rat […] GABA-A receptor alpha6beta3 expressed in HEK293 cells up to 10 uM in presence of GABA by patch-clamp assay relative to control. Format: cell-based. The method, boiled down: (§2)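 Rat GABA-A subunits were transiently co-transfected with eGFP into HEK293 cells on coverslips. Fluorescent cells were recorded by whole-cell patch clamp 48 h later; bath pH 7.4, KCl/KOH pipette pH 7.2. Compound was applied at increasing concentrations up to 10 µM with the receptor-specific GABA EC20. Peak currents were fitted logistically for EC50, Hill and % modulation, as mean ± S.E.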
(In patch-clamp work, channel activity is measured electrically.)

In test [3] the target is Gamma-aminobutyric acid receptor subunit alpha-4/beta-3/delta (Rattus norvegicus) (UniProt P18506+P28471+P63079). Nature of the test: Modulation of rat […] GABA-A receptor alpha4beta3delta expressed in HEK293 cells up to 10 uM in presence of GABA by patch-clamp assay relative to control. Format: cell-based. In short, it runs like this:
as §2

Test [4] is filed under the species Rattus norvegicus. Nature of the test: Selectivity ratio of IC50 for rat GABA-A receptor alpha6beta3 expressed in HEK293 cells to IC50 for rat GABA-A receptor alpha6beta3delta expressed in HEK293 cells. Format: cell-based.
For test [5], the species on record is Rattus norvegicus. Nature of the test: Selectivity ratio of IC50 for rat GABA-A receptor alpha6beta3gamma2 expressed in HEK293 cells to IC50 for rat GABA-A receptor alpha6beta3delta expressed in HEK293 cells. The test is classed as cell-based.
For test [6], the target named is T2, Gamma-aminobutyric acid receptor subunit alpha-1/beta-3/gamma-2 (Rattus norvegicus) (UniProt P18508+P62813+P63079). Nature of the test: Agonist activity at rat […] GABA-A receptor alpha1beta3gamma2 expressed in HEK293 cells assessed as ratio of I0 to GABA Imax at 10 uM in absence of GABA by patch-clamp assay. Format: cell-based. The method, boiled down:
(§3)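 Whole-cell patch clamp on single fluorescent HEK 293 cells 48 h after transient co-transfection with rat subunit cDNAs plus eGFP. Extracellular solution 135 mM NaCl, 5.3 mM KCl, 2 mM CaCl2, 2 mM MgSO4, 10 mM HEPES pH 7.4, perfused 3 mL/min. Compound at 10 µM without GABA. Current expressed relative to 1 mM GABA at the same receptor (I0/Imax GABA), mean ± S.D. of n experiments.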

Test [7] concerns the target T1, Gamma-aminobutyric acid receptor subunit alpha-6/beta-3 (Rattus norvegicus). Nature of the test: (§4) Displacement of [3H]EBOB from rat GABA-A receptor alpha6beta3 expressed in HEK293 cell membranes after 90 mins in presence of GABA by liquid scintillation counting analysis.
Test [8] deals with T3, Gamma-aminobutyric acid receptor subunit alpha-6/beta-3 (Rattus norvegicus, UniProt P30191+P63079). The description is as §4.
Test [9] addresses T4, Gamma-aminobutyric acid receptor subunit alpha-4/beta-3/delta (Rattus norvegicus, UniProt P18506+P28471+P63079). Nature of the test: Modulation of rat […] GABA-A receptor alpha4beta3delta expressed in HEK293 cells in presence of GABA by patch-clamp assay. Format: cell-based. In short, it runs like this: as §2
Test [10] addresses T2, Gamma-aminobutyric acid receptor subunit alpha-1/beta-3/gamma-2 (Rattus norvegicus). Nature of the test: Displacement of [3H]EBOB from rat GABA-A receptor alpha1beta3gamma2 expressed in HEK293 cell membranes at 10 uM after 90 mins by liquid scintillation counting analysis relative to control. In short, it runs like this:
as §1
In general terms: Displacement assays read how much labelled ligand stays bound in the presence of the test substance.

The target in test [11] is Gamma-aminobutyric acid receptor subunit alpha-6/beta-3/gamma-2 (Rattus norvegicus, UniProt P18508+P30191+P63079). Nature of the test: Modulation of rat […] GABA-A receptor alpha6beta3gamma2 expressed in HEK293 cells in presence of GABA by patch-clamp assay. Format: cell-based. The method, boiled down:
as §2

The target of test [12] is Gamma-aminobutyric acid receptor subunit alpha-6/beta-3/gamma-2 (Rattus norvegicus) (UniProt P18508+P30191+P63079). Nature of the test: Displacement of [3H]EBOB from rat GABA-A receptor alpha6beta3gamma2 expressed in HEK293 cell membranes up to 10 uM after 90 mins by liquid scintillation counting analysis relative to control. The method, boiled down: as §1
The target in test [13] is Gamma-aminobutyric acid receptor subunit alpha-4/beta-3 (Rattus norvegicus, UniProt P28471+P63079). Nature of the test: Displacement of [3H]EBOB from rat GABA-A receptor alpha4beta3 expressed in HEK293 cell membranes after 90 mins by liquid scintillation counting analysis. The method, boiled down:
as §1

Test [14] has as its target T1, Gamma-aminobutyric acid receptor subunit alpha-6/beta-3 (Rattus norvegicus). Nature of the test: Displacement of [3H]EBOB from rat GABA-A receptor alpha6beta3 expressed in HEK293 cell membranes up to 10 uM after 90 mins by liquid scintillation counting analysis relative to control. In short, it runs like this: as §1
Test [15] has as its target T4, Gamma-aminobutyric acid receptor subunit alpha-4/beta-3/delta. Nature of the test: Displacement of [3H]EBOB from rat GABA-A receptor alpha4beta3delta expressed in HEK293 cell membranes after 90 mins by liquid scintillation counting analysis. In short, it runs like this: as §1
Test [16] addresses T5, Gamma-aminobutyric acid receptor subunit alpha-1/beta-3/delta (Rattus norvegicus) (UniProt P18506+P62813+P63079). Nature of the test: Displacement of [3H]EBOB from rat GABA-A receptor alpha1beta3delta expressed in HEK293 cell membranes at 10 uM after 90 mins by liquid scintillation counting analysis relative to control. In short, it runs like this:
as §1

The target in test [17] is T3, Gamma-aminobutyric acid receptor subunit alpha-6/beta-3. Nature of the test: Displacement of [3H]EBOB from rat GABA-A receptor alpha6beta3 expressed in HEK293 cell membranes after 90 mins by liquid scintillation counting analysis. The method, boiled down:
as §1

The target in test [18] is Gamma-aminobutyric acid receptor subunit alpha-6/beta-2/delta (Rattus norvegicus, UniProt P18506+P30191+P63138). Nature of the test: Displacement of [3H]EBOB from rat GABA-A receptor alpha6beta2delta expressed in HEK293 cell membranes after 90 mins by liquid scintillation counting analysis. In short, it runs like this:
as §1

The target in test [19] is T5, Gamma-aminobutyric acid receptor subunit alpha-1/beta-3/delta (Rattus norvegicus). Nature of the test: Agonist activity at rat […] GABA-A receptor alpha1beta3delta expressed in HEK293 cells assessed as ratio of I0 to GABA Imax at 10 uM in absence of GABA by patch-clamp assay. The test is classed as cell-based. The method, boiled down:
as §3

For test [20], the target named is Gamma-aminobutyric acid receptor subunit alpha-4/beta-3/gamma-2 (Rattus norvegicus, UniProt P18508+P28471+P63079). Nature of the test: Displacement of [3H]EBOB from rat GABA-A receptor alpha4beta3gamma2 expressed in HEK293 cell membranes after 90 mins by liquid scintillation counting analysis. In short, it runs like this: as §1
In test [21] the target is GABA A receptor alpha-6/beta-2/gamma-2 (Rattus norvegicus, UniProt P18508+P30191+P63138). Nature of the test: Displacement of [3H]EBOB from rat GABA-A receptor alpha6beta2gamma2 expressed in HEK293 cell membranes after 90 mins by liquid scintillation counting analysis. The method, boiled down: as §1
The species entered for test [22] is Rattus norvegicus. Nature of the test: Selectivity ratio of IC50 for rat GABA-A receptor alpha4beta3gamma2 expressed in HEK293 cells to IC50 for rat GABA-A receptor alpha4beta3delta expressed in HEK293 cells. Format: cell-based.
Test [23] addresses T3, Gamma-aminobutyric acid receptor subunit alpha-6/beta-3. Nature of the test: Modulation of rat […] GABA-A receptor alpha6beta3 expressed in HEK293 cells in presence of GABA by patch-clamp assay. The test is classed as cell-based. In short, it runs like this: as §2

T3 sequence (P30191 whole entry): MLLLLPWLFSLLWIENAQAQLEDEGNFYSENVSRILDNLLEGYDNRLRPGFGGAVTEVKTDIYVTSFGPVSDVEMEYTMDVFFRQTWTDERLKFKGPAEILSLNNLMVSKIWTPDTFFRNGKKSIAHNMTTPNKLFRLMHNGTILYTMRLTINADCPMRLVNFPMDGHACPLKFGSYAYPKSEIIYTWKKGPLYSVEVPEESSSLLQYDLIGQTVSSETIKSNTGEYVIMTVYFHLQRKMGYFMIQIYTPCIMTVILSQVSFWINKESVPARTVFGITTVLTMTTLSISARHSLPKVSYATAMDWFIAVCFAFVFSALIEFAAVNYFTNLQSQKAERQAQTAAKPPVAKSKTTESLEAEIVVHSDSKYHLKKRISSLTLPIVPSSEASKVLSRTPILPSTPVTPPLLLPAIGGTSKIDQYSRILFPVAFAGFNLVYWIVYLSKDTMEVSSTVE
T3 sequence (P63079 whole entry): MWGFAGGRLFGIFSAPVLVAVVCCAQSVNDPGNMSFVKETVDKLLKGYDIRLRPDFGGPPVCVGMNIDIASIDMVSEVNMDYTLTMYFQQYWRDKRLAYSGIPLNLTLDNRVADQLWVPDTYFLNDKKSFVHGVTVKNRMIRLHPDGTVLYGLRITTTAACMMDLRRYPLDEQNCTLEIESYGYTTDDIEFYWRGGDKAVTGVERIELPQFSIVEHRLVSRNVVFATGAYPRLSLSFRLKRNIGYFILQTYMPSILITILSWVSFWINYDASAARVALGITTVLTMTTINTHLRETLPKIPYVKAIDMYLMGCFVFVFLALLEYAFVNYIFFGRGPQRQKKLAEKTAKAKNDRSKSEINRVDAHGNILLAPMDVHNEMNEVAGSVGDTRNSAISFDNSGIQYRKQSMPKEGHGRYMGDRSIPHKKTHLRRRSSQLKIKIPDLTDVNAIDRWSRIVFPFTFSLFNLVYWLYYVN
T4 sequence (P18506 whole entry): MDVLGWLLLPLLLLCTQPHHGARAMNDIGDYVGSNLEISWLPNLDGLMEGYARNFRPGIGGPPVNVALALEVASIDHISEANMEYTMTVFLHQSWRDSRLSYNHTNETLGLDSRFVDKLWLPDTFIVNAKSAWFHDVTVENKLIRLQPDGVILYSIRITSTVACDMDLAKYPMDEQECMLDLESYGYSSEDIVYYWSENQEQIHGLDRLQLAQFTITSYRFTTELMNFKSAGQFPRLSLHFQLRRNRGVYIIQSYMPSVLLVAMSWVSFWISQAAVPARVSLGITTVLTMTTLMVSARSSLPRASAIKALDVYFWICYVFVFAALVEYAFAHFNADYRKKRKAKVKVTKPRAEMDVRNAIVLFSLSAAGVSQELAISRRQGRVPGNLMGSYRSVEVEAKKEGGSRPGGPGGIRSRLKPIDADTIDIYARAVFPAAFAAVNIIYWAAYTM
T4 sequence (P28471 whole entry): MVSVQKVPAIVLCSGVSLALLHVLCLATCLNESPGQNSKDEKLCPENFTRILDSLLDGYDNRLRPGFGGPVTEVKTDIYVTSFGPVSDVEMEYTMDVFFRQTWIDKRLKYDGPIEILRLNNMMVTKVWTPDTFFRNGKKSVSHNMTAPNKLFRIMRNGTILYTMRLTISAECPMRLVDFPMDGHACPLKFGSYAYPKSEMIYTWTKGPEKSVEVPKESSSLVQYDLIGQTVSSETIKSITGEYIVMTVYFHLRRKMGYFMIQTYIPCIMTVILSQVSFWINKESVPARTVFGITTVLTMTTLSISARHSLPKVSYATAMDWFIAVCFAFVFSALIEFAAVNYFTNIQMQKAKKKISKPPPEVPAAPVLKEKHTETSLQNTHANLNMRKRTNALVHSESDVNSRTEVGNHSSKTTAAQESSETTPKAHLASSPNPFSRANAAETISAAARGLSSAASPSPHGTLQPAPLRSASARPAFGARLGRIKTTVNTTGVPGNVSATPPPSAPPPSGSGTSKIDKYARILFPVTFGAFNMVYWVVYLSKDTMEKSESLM
T4 sequence (P63079 whole entry): as the sequence (P63079 whole entry) above
Chain of Gamma-aminobutyric acid receptor subunit alpha-4/beta-3 (P28471 whole entry): as the sequence (P28471 whole entry) above
Chain of Gamma-aminobutyric acid receptor subunit alpha-4/beta-3 (P63079 whole entry): as the sequence (P63079 whole entry) above
Chain of Gamma-aminobutyric acid receptor subunit alpha-6/beta-2/delta (P18506 whole entry): as the sequence (P18506 whole entry) above
Chain of Gamma-aminobutyric acid receptor subunit alpha-6/beta-2/delta (P30191 whole entry): as the sequence (P30191 whole entry) above
Chain of Gamma-aminobutyric acid receptor subunit alpha-6/beta-2/delta (P63138 whole entry): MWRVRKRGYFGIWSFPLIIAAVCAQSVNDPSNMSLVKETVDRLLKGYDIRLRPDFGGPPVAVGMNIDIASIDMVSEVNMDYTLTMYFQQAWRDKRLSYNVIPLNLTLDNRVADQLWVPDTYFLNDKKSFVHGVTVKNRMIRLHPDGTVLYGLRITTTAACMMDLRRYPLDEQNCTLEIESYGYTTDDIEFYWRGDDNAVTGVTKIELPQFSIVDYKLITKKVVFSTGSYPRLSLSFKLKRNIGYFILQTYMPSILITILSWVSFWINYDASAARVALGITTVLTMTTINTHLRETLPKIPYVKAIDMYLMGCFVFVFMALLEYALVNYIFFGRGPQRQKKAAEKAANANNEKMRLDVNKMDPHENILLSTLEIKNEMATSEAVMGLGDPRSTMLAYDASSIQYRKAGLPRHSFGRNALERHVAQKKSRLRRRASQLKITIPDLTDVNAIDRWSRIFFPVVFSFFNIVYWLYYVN
Chain of Gamma-aminobutyric acid receptor subunit alpha-4/beta-3/gamma-2 (P18508 whole entry): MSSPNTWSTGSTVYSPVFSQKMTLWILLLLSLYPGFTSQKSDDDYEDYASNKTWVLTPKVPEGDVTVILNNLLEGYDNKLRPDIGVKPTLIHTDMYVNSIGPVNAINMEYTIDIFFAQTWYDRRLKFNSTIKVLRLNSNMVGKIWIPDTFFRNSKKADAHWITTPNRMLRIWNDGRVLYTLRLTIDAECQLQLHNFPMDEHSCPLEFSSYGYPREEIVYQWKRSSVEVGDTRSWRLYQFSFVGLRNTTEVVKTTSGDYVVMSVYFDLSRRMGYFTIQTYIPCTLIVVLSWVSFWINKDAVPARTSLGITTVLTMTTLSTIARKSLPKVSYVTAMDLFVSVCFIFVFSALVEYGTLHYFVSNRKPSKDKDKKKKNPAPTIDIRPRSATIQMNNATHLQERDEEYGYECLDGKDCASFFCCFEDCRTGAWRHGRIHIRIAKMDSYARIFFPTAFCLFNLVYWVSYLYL
Chain of Gamma-aminobutyric acid receptor subunit alpha-4/beta-3/gamma-2 (P28471 whole entry): as the sequence (P28471 whole entry) above
Chain of Gamma-aminobutyric acid receptor subunit alpha-4/beta-3/gamma-2 (P63079 whole entry): as the sequence (P63079 whole entry) above
Chain of Gamma-aminobutyric acid receptor subunit alpha-6/beta-3/gamma-2 (P18508 whole entry): as the sequence (P18508 whole entry) above
Chain of Gamma-aminobutyric acid receptor subunit alpha-6/beta-3/gamma-2 (P30191 whole entry): as the sequence (P30191 whole entry) above
Chain of Gamma-aminobutyric acid receptor subunit alpha-6/beta-3/gamma-2 (P63079 whole entry): as the sequence (P63079 whole entry) above
Chain of GABA A receptor alpha-6/beta-2/gamma-2 (P18508 whole entry): as the sequence (P18508 whole entry) above
Chain of GABA A receptor alpha-6/beta-2/gamma-2 (P30191 whole entry): as the sequence (P30191 whole entry) above
Chain of GABA A receptor alpha-6/beta-2/gamma-2 (P63138 whole entry): as the sequence (P63138 whole entry) above
Chain of Gamma-aminobutyric acid receptor subunit alpha-6/beta-2 (P30191 whole entry): as the sequence (P30191 whole entry) above
Chain of Gamma-aminobutyric acid receptor subunit alpha-6/beta-2 (P63138 whole entry): as the sequence (P63138 whole entry) above

Turning to `O=C(Nc1c(-c2cccs2)nc2c(Br)cc(Br)cn12)c1ccc(Cl)cc1`, the IC50 came out at 630 nM in test [1]; 960 nM in test [8]; 1860 nM in test [13]; 510 nM in [15]; 790 nM in test [17]; 150 nM in test [18]. For the same compound, the figures for the IC50 in test [20] and in test [21] were 3290 nM and 1130 nM, respectively. Further, the figures for the Activity in test [2] and in test [3] were 1140% and 297%, respectively. Further, the Ratio IC50 in the test filed under Rattus norvegicus [4] is 2.5; in the test filed under Rattus norvegicus [5] it was 3; in the test filed under Rattus norvegicus [22], 7. Further, the Ratio worked out at 0.058 in [6] and 0.323 in [19]. The Imax stood at 96% in [7]; 13% in test [10]; 94% in test [12]; 90% in [14]; 18% in test [16]. Further, the EC50 in test [9] is 150 nM; in [11], 870 nM; in test [23], 170 nM.

What is called IC50 is the midpoint of a concentration-inhibition curve. In general, EC50 refers to the concentration that produces a half-maximal response.
